From ChEMBL document CHEMBL1240464, “Synthesis, structure and in vitro antibacterial activities of new hybrid disinfectants quaternary ammonium compounds: pyridinium and quinolinium stilbene benzenesulfonates” (2010)
In brackets after ≈: the same amount, converted by molar mass. Activity calls are given as the source filed them. No cut-off for these calls is given here.

How the values were obtained:
[1] = test system: Salmonella typhi; test: Antibacterial activity against Salmonella typhi after 8 to 12 hrs by colorimetric microdilution broth technique; format: functional, Salmonella enterica subsp. enterica serovar Typhi; settings: Salmonella enterica
Procedure, shortened: (§1)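 Broth microdilution with a colorimetric read-out. Bacteria were suspended in RPMI1640 with 1% Alamar Blue. Compound was dissolved in DMSO as a 25 mg/ml stock and added to the first row, then serially halved to a 128-fold final dilution. Plates were incubated at 37 °C for 8–12 h. MIC was the lowest concentration preventing the blue-to-red indicator change. Each assay was run at least three times.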

[2] = test system: Shigella sonnei; test: Antibacterial activity against Shigella sonnei after 8 to 12 hrs by colorimetric microdilution broth technique; format: functional
Procedure, shortened: (§2)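 Broth microdilution in RPMI1640. Bacterial suspension in RPMI1640 is mixed with 1% Alamar Blue. Sample dissolved in DMSO at 25 mg/ml (stock) is added to the first row, then serially diluted two-fold down the plate to 128-fold. Plates are incubated at 37 °C for 8–12 h. MIC is the lowest concentration preventing the Alamar Blue change from blue to red. At least three repeats.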

[3] = test system: Staphylococcus aureus; test: Antibacterial activity against methicillin-resistant Staphylococcus aureus ATCC 43300 after 8 to 12 hrs by colorimetric microdilution broth technique; format: functional; procedure, shortened: as §1
[4] = test system: Enterococcus faecalis; test: Antibacterial activity against Enterococcus faecalis TISTR459 after 8 to 12 hrs by colorimetric microdilution broth technique; format: functional; procedure, shortened: as §1
[5] = test system: Bacillus subtilis; test: Antibacterial activity against Bacillus subtilis after 8 to 12 hrs by colorimetric microdilution broth technique; format: functional; procedure, shortened: as §2
[6] = test system: Enterococcus faecalis; test: Antibacterial activity against vancomycin-resistant Enterococcus faecalis ATCC 51299 after 8 to 12 hrs by colorimetric microdilution broth technique; format: functional; procedure, shortened: as §1
[7] = test system: Pseudomonas aeruginosa; test: Antibacterial activity against Pseudomonas aeruginosa after 8 to 12 hrs by colorimetric microdilution broth technique; format: functional; procedure, shortened: as §2
[8] = test system: Staphylococcus aureus; test: Antibacterial activity against Staphylococcus aureus TISTR517 after 8 to 12 hrs by colorimetric microdilution broth technique; format: functional; procedure, shortened: as §2
[9] = test system: Staphylococcus aureus; test: Antibacterial activity against Staphylococcus aureus TISTR517 at up to 300 ug/ml after 8 to 12 hrs by colorimetric microdilution broth technique; format: functional, organism-based; procedure, shortened: as §2
[10] = test system: Pseudomonas aeruginosa; test: Antibacterial activity against Pseudomonas aeruginosa at up to 300 ug/ml after 8 to 12 hrs by colorimetric microdilution broth technique; format: functional, organism-based; procedure, shortened: as §2
[11] = test system: Salmonella typhi; test: Antibacterial activity against Salmonella typhi at up to 300 ug/ml after 8 to 12 hrs by colorimetric microdilution broth technique; format: functional, organism-based; settings: Salmonella enterica subsp. enterica serovar Typhi; procedure, shortened: as §1
[12] = test system: Shigella sonnei; test: Antibacterial activity against Shigella sonnei at up to 300 ug/ml after 8 to 12 hrs by colorimetric microdilution broth technique; format: functional, organism-based; procedure, shortened: as §2
[13] = test system: Enterococcus faecalis; test: Antibacterial activity against Enterococcus faecalis TISTR459 at up to 300 ug/ml after 8 to 12 hrs by colorimetric microdilution broth technique; format: functional, organism-based; procedure, shortened: as §2

| Compound | MIC [1] [µg/mL] | MIC [2] [µg/mL] | MIC [3] [µg/mL] | MIC [4] [µg/mL] | MIC [5] [µg/mL] | MIC [6] [µg/mL] | MIC [7] [µg/mL] | MIC [8] [µg/mL] | MIC [9] | MIC [10] | MIC [11] | MIC [12] | MIC [13] |
| --- | --- | --- | --- | --- | --- | --- | --- | --- | --- | --- | --- | --- | --- |
| CCOc1ccc(/C=C/c2cccc[n+]2C)cc1.O=S(=O)([O-])c1ccc(Br)cc1 | 300 | 300 | 18.8 | – | – | – | – | – | – | – | – | – | – |
| CCOc1ccc(/C=C/c2cccc[n+]2C)cc1.COc1ccc(S(=O)(=O)[O-])cc1 | – | – | 150 | – | – | – | – | – | – | – | – | – | – |
| CCOc1ccc(/C=C/c2ccc3ccccc3[n+]2C)cc1.Cc1ccc(S(=O)(=O)[O-])cc1 | – | 150 | 2.34 | 37.5 | 9.37 | 37.5 | – | – | – | – | – | – | – |
| CN(C)c1ccc(/C=C/c2ccc3ccccc3[n+]2C)cc1.Cc1ccc(S(=O)(=O)[O-])cc1 | 300 | 2.34 | 2.34 | 2.34 | 2.34 | 2.34 | 300 | 2.34 | – | – | – | – | – |
| CN(C)c1ccc(/C=C/c2cccc[n+]2C)cc1.COc1ccc(S(=O)(=O)[O-])cc1 | 150 | 150 | 75 | 150 | 150 | 150 | 150 | 150 | – | – | – | – | – |
| CCOc1ccc(/C=C/c2ccc3ccccc3[n+]2C)cc1.O=S(=O)([O-])c1ccc(Cl)cc1 | – | 300 | 2.34 | 75 | 75 | 150 | – | – | – | – | – | – | – |
| CCOc1ccc(/C=C/c2ccc3ccccc3[n+]2C)cc1 | – | – | – | – | – | – | – | – | inactive | inactive | inactive | – | – |
| CCOc1ccc(/C=C/c2cccc[n+]2C)cc1.Cc1ccc(S(=O)(=O)[O-])cc1 | 150 | 150 | 37.5 | 150 | 300 | 300 | 37.5 | 150 | – | – | – | – | – |
| CN(C)c1ccc(/C=C/c2cccc[n+]2C)cc1.O=S(=O)([O-])c1ccc(Cl)cc1 | 300 | – | 37.5 | – | 300 | 150 | 300 | – | – | – | – | – | – |
| CCOc1ccc(/C=C/c2cccc[n+]2C)cc1.O=S(=O)([O-])c1ccc(Cl)cc1 | – | – | 75 | – | – | – | – | – | – | – | – | – | – |
| CN[C@H](CC(C)C)C(=O)N[C@H]1C(=O)N[C@@H](CC(N)=O)C(=O)N[C@H]2C(=O)N[C@H]3C(=O)N[C@H](C(=O)N[C@H](C(=O)O)c4cc(O)cc(O)c4-c4cc3ccc4O)[C@H](O)c3ccc(c(Cl)c3)Oc3cc2cc(c3O[C@@H]2O[C@H](CO)[C@@H](O)[C@H](O)[C@H]2O[C@H]2C[C@](C)(N)[C@H](O)[C@H](C)O2)Oc2ccc(cc2Cl)[C@H]1O [VANCOMYCIN] | 2.34 (≈ 1.61 µM) | 2.34 (≈ 1.61 µM) | < 2.34 | 9.38 (≈ 6.47 µM) | 2.34 (≈ 1.61 µM) | 2.34 (≈ 1.61 µM) | 2.34 (≈ 1.61 µM) | 9.37 (≈ 6.47 µM) | – | – | – | – | – |
| CCOc1ccc(/C=C/c2ccc3ccccc3[n+]2C)cc1.O=S(=O)([O-])c1ccc(Br)cc1 [listing 1 of 2 here] | – | 75 | 2.34 | 37.5 | 18.8 | 18.8 | – | 300 | – | – | – | – | – |
| CCOc1ccc(/C=C/c2ccc3ccccc3[n+]2C)cc1.O=S(=O)([O-])c1ccc(Br)cc1 [listing 2 of 2 here] | – | – | – | – | – | – | – | – | – | inactive | inactive | – | – |
| CCOc1ccc(/C=C/c2cccc[n+]2C)cc1.Nc1ccc(S(=O)(=O)[O-])cc1 | – | – | 75 | – | – | – | – | – | – | – | – | – | – |
| CCOc1ccc(/C=C/c2ccc3ccccc3[n+]2C)cc1.[I-] | – | 150 | 2.34 | 75 | 37.5 | 37.5 | – | – | – | – | – | – | – |
| CCOc1ccc(/C=C/c2ccc3ccccc3[n+]2C)cc1.Nc1ccc(S(=O)(=O)[O-])cc1 [listing 1 of 2 here] | 75 | 75 | 4.68 | 37.5 | 37.5 | 75 | – | 37.5 | – | – | – | – | – |

| Compound | MIC [1] [µg/mL] | MIC [2] [µg/mL] | MIC [3] [µg/mL] | MIC [4] [µg/mL] | MIC [5] [µg/mL] | MIC [6] [µg/mL] | MIC [7] [µg/mL] | MIC [8] [µg/mL] | MIC [9] | MIC [10] | MIC [11] | MIC [12] | MIC [13] |
| --- | --- | --- | --- | --- | --- | --- | --- | --- | --- | --- | --- | --- | --- |
| CCOc1ccc(/C=C/c2ccc3ccccc3[n+]2C)cc1.COc1ccc(S(=O)(=O)[O-])cc1 [listing 1 of 2 here] | – | – | – | – | – | – | – | – | inactive | inactive | inactive | – | – |
| CCOc1ccc(/C=C/c2cccc[n+]2C)cc1.[I-] | – | 300 | 37.5 | – | – | – | – | – | – | – | – | – | – |
| CCOc1ccc(/C=C/c2ccc3ccccc3[n+]2C)cc1.Nc1ccc(S(=O)(=O)[O-])cc1 [listing 2 of 2 here] | – | – | – | – | – | – | – | – | – | inactive | – | – | – |
| CN(C)c1ccc(/C=C/c2cccc[n+]2C)cc1 | – | – | – | – | – | – | – | – | inactive | – | – | inactive | inactive |
| CN(C)c1ccc(/C=C/c2ccc3ccccc3[n+]2C)cc1.O=S(=O)([O-])c1ccc(Br)cc1 | 300 | 2.34 | 2.34 | 2.34 | 2.34 | 2.34 | 300 | 2.34 | – | – | – | – | – |
| CN(C)c1ccc(/C=C/c2cccc[n+]2C)cc1.Nc1ccc(S(=O)(=O)[O-])cc1 | – | – | 37.5 | – | – | 300 | – | – | – | – | – | – | – |
| CN(C)c1ccc(/C=C/c2ccc3ccccc3[n+]2C)cc1.[I-] | 300 | 4.68 | 9.37 | 18.8 | 9.37 | 4.68 | 300 | 18.8 | – | – | – | – | – |
| CN(C)c1ccc(/C=C/c2ccc3ccccc3[n+]2C)cc1.COc1ccc(S(=O)(=O)[O-])cc1 [listing 1 of 2 here] | – | – | – | – | – | – | – | – | inactive | inactive | inactive | – | – |
| CCOc1ccc(/C=C/c2ccc3ccccc3[n+]2C)cc1.COc1ccc(S(=O)(=O)[O-])cc1 [listing 2 of 2 here] | – | 150 | 2.34 | 75 | 18.8 | 18.8 | – | – | – | – | – | – | – |
| CN(C)c1ccc(/C=C/c2ccc3ccccc3[n+]2C)cc1.O=S(=O)([O-])c1ccc(Cl)cc1 | 300 | 2.34 | 2.34 | 2.34 | 2.34 | 2.34 | 300 | 2.34 | – | – | – | – | – |
| CN(C)c1ccc(C=Cc2cccc[n+]2C)cc1.[I-] | 300 | 300 | 37.5 | 300 | 300 | 300 | 300 | 300 | – | – | – | – | – |
| CN(C)c1ccc(/C=C/c2ccc3ccccc3[n+]2C)cc1.Nc1ccc(S(=O)(=O)[O-])cc1 | 75 | 75 | 2.34 | 75 | 18.8 | 18.8 | 150 | 75 | – | – | – | – | – |
| CN(C)c1ccc(/C=C/c2cccc[n+]2C)cc1.O=S(=O)([O-])c1ccc(Br)cc1 | – | – | 75 | – | – | – | – | – | – | – | – | – | – |
| CN(C)c1ccc(/C=C/c2cccc[n+]2C)cc1.Cc1ccc(S(=O)(=O)[O-])cc1 | 300 | 300 | 37.5 | 300 | 150 | 300 | 150 | 300 | – | – | – | – | – |
| CN(C)c1ccc(/C=C/c2ccc3ccccc3[n+]2C)cc1.COc1ccc(S(=O)(=O)[O-])cc1 [listing 2 of 2 here] | – | 150 | 2.34 | 150 | 75 | 150 | – | – | – | – | – | – | – |
